Laboratory results: ChEMBL document CHEMBL1250448, “Inhibitor hijacking of Akt activation” (Nat Chem Biol, 2009)

How the values were obtained:
[1] = target: RAF proto-oncogene serine/threonine-protein kinase (Homo sapiens) (UniProt P04049); assay: Inhibition of RAF1 at 1 uM in presence of 100 uM ATP by Select Screen kinase assay relative to untreated control
How it was run: (§1)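 Commercial SelectScreen profiling panel of 220 purified kinases. Each kinase was tested at a single inhibitor concentration of 1 μM, and activity was expressed as percent inhibition.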

[2] = target: T1, G protein-coupled receptor kinase 3 (Homo sapiens) (UniProt P35626); assay: Inhibition of ADRBK2 at 1 uM in presence of 10 uM ATP by Select Screen kinase assay relative to untreated control
T1 sequence (whole entry): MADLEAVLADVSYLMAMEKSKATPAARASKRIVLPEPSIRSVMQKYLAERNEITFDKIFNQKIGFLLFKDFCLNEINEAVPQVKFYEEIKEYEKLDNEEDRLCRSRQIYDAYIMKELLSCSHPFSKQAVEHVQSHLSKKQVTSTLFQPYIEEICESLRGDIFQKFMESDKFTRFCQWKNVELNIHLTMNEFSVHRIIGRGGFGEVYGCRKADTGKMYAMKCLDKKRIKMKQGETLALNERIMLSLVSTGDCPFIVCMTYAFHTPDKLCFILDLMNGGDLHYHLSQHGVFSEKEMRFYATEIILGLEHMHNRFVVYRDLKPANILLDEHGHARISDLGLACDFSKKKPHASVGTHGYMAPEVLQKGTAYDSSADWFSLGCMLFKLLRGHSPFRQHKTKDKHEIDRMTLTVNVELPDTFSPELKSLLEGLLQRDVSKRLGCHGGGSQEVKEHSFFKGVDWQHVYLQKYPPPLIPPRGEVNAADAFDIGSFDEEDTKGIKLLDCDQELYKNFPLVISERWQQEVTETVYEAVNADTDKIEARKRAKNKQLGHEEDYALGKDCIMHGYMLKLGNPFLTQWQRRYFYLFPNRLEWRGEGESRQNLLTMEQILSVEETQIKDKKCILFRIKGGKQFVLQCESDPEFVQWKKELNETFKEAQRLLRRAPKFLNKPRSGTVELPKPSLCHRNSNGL
How it was run: (§2)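 Single-point screen at 1 μM against a panel of 220 purified kinases, run by Invitrogen staff as a SelectScreen profiling service. Read-out is percent inhibition of kinase activity.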

[3] = target: Ribosomal protein S6 kinase alpha-5 (Homo sapiens) (UniProt O75582); assay: Inhibition of RPS6KA5 at 1 uM in presence of 10 uM ATP by Select Screen kinase assay relative to untreated control; how it was run: as §1
[4] = target: Tyrosine-protein kinase CSK (Homo sapiens) (UniProt P41240); assay: Inhibition of CSK at 1 uM in presence of 10 uM ATP by Select Screen kinase assay relative to untreated control; how it was run: as §2
[5] = target: Casein kinase I isoform gamma-2 (Homo sapiens) (UniProt P78368); assay: Inhibition of CSNK1G2 at 1 uM in presence of 10 uM ATP by Select Screen kinase assay relative to untreated control; how it was run: as §2
[6] = target: Ephrin type-A receptor 2 (Homo sapiens) (UniProt P29317); assay: Inhibition of EPHA2 at 1 uM in presence of 10 uM ATP by Select Screen kinase assay relative to untreated control; how it was run: as §2
[7] = target: Fibroblast growth factor receptor 4 (Homo sapiens) (UniProt P22455); assay: Inhibition of FGFR4 at 1 uM in presence of 10 uM ATP by Select Screen kinase assay relative to untreated control
How it was run: (§3)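 Single-concentration profiling at 1 μM against a panel of 220 purified kinases, run as an outsourced SelectScreen kinase profiling service. Activity is expressed as percent inhibition.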

[8] = target: Vascular endothelial growth factor receptor 3 (Homo sapiens) (UniProt P35916); assay: Inhibition of FLT4 at 1 uM in presence of 10 uM ATP by Select Screen kinase assay relative to untreated control; how it was run: as §3
[9] = target: Tyrosine-protein kinase Fyn (Homo sapiens) (UniProt P06241); assay: Inhibition of FYN at 1 uM in presence of 10 uM ATP by Select Screen kinase assay relative to untreated control; how it was run: as §3
[10] = target: G protein-coupled receptor kinase 6 (Homo sapiens) (UniProt P43250); assay: Inhibition of GRK6 at 1 uM in presence of 10 uM ATP by Select Screen kinase assay relative to untreated control; how it was run: as §3
[11] = tested on: Mast/stem cell growth factor receptor Kit (Homo sapiens), P10721 [T670I]; assay: Inhibition of KIT T670I mutant at 1 uM in presence of 10 uM ATP by Select Screen kinase assay relative to untreated control; how it was run: as §3
[12] = target: Leukocyte tyrosine kinase receptor (Homo sapiens) (UniProt P29376); assay: Inhibition of LTK at 1 uM in presence of 10 uM ATP by Select Screen kinase assay relative to untreated control; how it was run: as §3
[13] = target: T2, Dual specificity mitogen-activated protein kinase kinase 6 (Homo sapiens) (UniProt P52564); assay: Inhibition of MAP2K6 at 1 uM in presence of 100 uM ATP by Select Screen kinase assay relative to untreated control; how it was run: as §3
T2 sequence (whole entry): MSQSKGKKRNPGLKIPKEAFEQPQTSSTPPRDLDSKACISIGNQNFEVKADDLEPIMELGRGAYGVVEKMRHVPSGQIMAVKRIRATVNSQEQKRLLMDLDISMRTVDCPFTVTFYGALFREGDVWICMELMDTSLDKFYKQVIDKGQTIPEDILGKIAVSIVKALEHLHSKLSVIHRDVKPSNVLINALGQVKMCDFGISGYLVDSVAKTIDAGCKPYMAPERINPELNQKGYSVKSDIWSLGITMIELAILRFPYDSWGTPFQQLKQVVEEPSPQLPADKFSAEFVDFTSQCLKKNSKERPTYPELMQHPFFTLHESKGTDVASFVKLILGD

[14] = tested on: Hepatocyte growth factor receptor (Homo sapiens), P08581 [M1250T]; assay: Inhibition of MET M1250T mutant at 1 uM in presence of 10 uM ATP by Select Screen kinase assay relative to untreated control; how it was run: as §3
[15] = target: Macrophage-stimulating protein receptor (Homo sapiens) (UniProt Q04912); assay: Inhibition of MST1R at 1 uM in presence of 10 uM ATP by Select Screen kinase assay relative to untreated control; how it was run: as §3
[16] = target: Serine/threonine-protein kinase Nek6 (Homo sapiens) (UniProt Q9HC98); assay: Inhibition of NEK6 at 1 uM in presence of 10 uM ATP by Select Screen kinase assay relative to untreated control; how it was run: as §1
[17] = target: Mitogen-activated protein kinase 3 (ERK1) (Homo sapiens) (UniProt P27361); assay: Inhibition of MAPK3 at 1 uM in presence of 10 uM ATP by Select Screen kinase assay relative to untreated control

Ephrin type-A receptor 2 (Homo sapiens), sequence (P29317 whole entry): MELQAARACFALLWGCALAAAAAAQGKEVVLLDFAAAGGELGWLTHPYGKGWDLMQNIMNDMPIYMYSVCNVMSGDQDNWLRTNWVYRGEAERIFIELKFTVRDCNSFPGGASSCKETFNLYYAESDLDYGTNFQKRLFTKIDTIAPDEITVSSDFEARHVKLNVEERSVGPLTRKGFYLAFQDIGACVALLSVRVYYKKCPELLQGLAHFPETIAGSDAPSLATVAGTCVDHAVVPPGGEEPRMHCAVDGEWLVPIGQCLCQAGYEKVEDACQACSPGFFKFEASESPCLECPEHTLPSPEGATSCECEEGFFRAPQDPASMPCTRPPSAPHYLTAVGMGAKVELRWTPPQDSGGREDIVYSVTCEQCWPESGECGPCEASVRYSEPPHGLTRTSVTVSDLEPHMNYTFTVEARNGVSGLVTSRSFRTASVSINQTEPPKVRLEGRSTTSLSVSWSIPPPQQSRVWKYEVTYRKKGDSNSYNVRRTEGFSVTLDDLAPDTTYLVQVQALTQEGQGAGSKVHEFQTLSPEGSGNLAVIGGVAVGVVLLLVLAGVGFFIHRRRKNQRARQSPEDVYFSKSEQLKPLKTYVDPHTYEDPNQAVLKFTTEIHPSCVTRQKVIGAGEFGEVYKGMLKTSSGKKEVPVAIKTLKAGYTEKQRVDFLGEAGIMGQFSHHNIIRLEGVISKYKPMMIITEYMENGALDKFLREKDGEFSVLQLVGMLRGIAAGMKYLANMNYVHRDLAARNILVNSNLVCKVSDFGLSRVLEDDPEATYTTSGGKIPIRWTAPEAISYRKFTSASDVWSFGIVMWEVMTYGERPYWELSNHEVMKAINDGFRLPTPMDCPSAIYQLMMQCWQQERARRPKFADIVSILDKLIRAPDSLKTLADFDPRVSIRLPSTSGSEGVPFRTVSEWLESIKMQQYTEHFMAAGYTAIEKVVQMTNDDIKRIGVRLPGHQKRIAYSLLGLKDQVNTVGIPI
Tyrosine-protein kinase Fyn (Homo sapiens), sequence (P06241 2-537 limits assumed): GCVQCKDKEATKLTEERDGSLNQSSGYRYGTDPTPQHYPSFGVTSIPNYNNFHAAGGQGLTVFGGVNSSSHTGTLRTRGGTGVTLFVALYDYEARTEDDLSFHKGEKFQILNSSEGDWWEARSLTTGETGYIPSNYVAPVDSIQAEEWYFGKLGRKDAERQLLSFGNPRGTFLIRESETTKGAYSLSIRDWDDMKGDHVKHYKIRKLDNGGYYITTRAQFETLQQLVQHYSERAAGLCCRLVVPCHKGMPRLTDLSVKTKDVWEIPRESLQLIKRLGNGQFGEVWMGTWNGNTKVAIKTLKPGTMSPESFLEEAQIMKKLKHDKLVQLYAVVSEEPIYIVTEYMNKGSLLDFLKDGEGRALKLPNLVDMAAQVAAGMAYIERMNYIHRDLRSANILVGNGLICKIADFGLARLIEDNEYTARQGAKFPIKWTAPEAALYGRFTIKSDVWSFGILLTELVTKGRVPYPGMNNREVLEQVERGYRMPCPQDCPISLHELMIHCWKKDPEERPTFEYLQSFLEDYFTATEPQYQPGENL
Mast/stem cell growth factor receptor Kit (Homo sapiens), P10721 [T670I], sequence (P10721 whole entry T670I): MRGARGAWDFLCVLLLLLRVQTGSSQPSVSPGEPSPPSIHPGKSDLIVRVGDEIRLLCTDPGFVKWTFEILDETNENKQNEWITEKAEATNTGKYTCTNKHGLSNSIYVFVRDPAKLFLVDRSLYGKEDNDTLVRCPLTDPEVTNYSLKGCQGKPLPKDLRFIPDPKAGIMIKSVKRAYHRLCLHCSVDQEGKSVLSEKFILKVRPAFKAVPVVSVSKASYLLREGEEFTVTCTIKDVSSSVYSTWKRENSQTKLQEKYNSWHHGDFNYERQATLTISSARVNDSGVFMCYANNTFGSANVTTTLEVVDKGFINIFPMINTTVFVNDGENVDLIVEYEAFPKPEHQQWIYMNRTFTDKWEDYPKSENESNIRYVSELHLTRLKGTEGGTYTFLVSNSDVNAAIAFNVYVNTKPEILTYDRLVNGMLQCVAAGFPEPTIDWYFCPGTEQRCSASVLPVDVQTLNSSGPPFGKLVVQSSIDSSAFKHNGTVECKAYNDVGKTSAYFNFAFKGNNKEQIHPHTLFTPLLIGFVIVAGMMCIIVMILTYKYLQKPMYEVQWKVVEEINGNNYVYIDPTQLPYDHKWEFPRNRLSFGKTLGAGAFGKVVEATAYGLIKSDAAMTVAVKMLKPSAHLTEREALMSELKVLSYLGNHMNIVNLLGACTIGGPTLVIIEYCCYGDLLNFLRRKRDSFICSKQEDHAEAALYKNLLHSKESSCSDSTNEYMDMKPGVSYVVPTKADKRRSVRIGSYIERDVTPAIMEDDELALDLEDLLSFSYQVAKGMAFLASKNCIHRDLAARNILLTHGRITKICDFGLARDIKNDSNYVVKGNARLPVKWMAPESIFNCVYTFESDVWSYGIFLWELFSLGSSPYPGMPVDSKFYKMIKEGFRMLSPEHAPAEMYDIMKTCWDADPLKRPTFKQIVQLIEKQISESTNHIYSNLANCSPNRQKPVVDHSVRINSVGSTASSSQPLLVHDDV
Vascular endothelial growth factor receptor 3 (Homo sapiens), sequence (P35916 whole entry): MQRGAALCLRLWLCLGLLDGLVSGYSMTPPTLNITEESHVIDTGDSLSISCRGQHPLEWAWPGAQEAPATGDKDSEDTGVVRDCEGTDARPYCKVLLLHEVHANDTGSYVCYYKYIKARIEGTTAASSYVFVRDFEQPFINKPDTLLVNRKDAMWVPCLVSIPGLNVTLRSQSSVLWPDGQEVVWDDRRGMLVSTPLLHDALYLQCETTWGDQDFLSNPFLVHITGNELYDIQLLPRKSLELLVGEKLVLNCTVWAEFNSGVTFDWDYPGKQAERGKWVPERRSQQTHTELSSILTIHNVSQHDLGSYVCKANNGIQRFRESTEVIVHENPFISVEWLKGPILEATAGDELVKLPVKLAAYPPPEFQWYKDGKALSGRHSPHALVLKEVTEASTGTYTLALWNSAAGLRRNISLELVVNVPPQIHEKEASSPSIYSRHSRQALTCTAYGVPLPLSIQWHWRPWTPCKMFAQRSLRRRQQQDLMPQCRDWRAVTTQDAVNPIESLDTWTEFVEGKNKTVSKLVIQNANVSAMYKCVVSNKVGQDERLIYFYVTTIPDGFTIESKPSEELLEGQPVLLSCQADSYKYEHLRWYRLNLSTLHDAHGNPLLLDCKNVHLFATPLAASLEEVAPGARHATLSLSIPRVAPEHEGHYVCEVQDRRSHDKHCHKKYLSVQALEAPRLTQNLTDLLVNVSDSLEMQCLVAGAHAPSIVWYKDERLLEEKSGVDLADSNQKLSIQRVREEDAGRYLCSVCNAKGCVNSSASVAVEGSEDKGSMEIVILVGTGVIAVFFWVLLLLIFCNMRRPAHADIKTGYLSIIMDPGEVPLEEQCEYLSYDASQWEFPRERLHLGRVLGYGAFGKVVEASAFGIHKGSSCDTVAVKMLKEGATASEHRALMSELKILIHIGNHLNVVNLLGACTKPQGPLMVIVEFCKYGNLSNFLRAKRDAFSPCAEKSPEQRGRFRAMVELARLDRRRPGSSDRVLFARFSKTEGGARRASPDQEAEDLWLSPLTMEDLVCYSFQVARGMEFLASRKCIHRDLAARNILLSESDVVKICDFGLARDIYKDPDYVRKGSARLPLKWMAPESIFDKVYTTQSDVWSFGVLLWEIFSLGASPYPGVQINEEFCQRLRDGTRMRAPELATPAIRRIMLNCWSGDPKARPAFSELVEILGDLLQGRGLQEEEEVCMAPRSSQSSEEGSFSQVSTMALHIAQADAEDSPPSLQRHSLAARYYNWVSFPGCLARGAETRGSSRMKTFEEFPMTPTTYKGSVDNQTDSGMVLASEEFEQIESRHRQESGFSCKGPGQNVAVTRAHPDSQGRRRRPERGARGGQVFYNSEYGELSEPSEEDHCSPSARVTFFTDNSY
Ribosomal protein S6 kinase alpha-5 (Homo sapiens), sequence (O75582 whole entry, looked up): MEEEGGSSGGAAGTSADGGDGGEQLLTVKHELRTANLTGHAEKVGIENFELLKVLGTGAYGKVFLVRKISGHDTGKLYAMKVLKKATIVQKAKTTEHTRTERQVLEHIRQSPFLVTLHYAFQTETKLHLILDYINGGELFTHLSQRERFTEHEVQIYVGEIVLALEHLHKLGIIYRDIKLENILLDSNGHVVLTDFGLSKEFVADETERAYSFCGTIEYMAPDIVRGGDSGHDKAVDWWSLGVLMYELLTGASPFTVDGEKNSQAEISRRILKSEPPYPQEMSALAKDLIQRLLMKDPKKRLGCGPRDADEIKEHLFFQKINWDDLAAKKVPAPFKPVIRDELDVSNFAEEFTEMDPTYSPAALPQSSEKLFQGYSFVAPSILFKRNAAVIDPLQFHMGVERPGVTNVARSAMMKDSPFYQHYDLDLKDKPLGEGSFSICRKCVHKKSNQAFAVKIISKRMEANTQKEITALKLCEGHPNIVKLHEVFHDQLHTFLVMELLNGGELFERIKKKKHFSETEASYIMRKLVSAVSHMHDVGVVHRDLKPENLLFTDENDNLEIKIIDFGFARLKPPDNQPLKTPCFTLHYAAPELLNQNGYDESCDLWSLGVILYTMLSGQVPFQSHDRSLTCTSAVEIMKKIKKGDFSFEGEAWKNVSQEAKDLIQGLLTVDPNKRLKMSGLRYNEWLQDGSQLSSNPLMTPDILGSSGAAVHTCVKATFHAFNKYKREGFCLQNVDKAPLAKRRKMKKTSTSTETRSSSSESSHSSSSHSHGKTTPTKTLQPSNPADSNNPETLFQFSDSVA
Serine/threonine-protein kinase Nek6 (Homo sapiens), sequence (Q9HC98 whole entry): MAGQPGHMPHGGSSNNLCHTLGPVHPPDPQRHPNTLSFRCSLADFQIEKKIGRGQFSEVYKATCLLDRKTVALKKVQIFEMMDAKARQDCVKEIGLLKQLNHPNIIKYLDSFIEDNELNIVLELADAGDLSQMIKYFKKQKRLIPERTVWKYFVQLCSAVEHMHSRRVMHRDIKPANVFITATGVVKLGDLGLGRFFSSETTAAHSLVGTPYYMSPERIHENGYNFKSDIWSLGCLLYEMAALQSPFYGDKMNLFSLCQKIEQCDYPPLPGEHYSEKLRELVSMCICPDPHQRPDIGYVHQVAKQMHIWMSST

inhibition [1] [%]	inhibition [2] [%]	inhibition [3] [%]	inhibition [4] [%]	inhibition [5] [%]	inhibition [6] [%]	inhibition [7] [%]	inhibition [8] [%]	inhibition [9] [%]	inhibition [10] [%]	inhibition [11] [%]	inhibition [12] [%]	inhibition [13] [%]	inhibition [14] [%]	inhibition [15] [%]	inhibition [16] [%]	inhibition [17] [%]	Compound
43	10	18	5	15	22	29	70	74	2	29	5	25	11	17	9	47	O=C(NCCCNc1nc(Nc2cccc(NC(=O)N3CCCC3)c2)ncc1I)c1cccs1
12	8	83	3	12	24	15	45	13	27	11	7	11	3	-4	10	14	COc1ccccc1N1CCN(c2ncnc3[nH]nc(Br)c23)CC1

Compound	inhibition [1] [%]	inhibition [2] [%]	inhibition [3] [%]	inhibition [4] [%]	inhibition [5] [%]	inhibition [6] [%]	inhibition [7] [%]	inhibition [8] [%]	inhibition [9] [%]	inhibition [10] [%]	inhibition [11] [%]	inhibition [12] [%]	inhibition [13] [%]	inhibition [14] [%]	inhibition [15] [%]	inhibition [16] [%]	inhibition [17] [%]
Cc1n[nH]c2ccc(-c3cncc(OC[C@@H](N)Cc4c[nH]c5ccccc45)c3)cc12	81	1	102	-1	81	8	-2	1	28	78	0	35	40	5	10	3	43
